Format in all cases: functional
The subject of experiment [1] is Trichophyton mentagrophytes. Kind of experiment: Antifungal activity against Trichophyton mentagrophytes by serial plate dilution method.
The subject of experiment [2] is Pseudomonas aeruginosa. In words: microbe, parasite or virus in culture. To be noted: ATCC27853, read-out: IZ.
Experiment [3] concerns Aspergillus flavus. In words: Antifungal activity against Aspergillus flavus NCIM 524 at […] ug/ml after 3 to 4 days. To be noted: read-out: IZ.
Experiment [4] concerns Aspergillus fumigatus. Kind of experiment: Antifungal activity against Aspergillus fumigatus NCIM 902 by serial plate dilution method.
In experiment [5] the test system is Staphylococcus aureus. Kind of experiment: Antibacterial activity against Staphylococcus aureus ATTC 25923 at […] ug/ml after 3 to 4 days. To be noted: read-out: IZ.
The test system of experiment [6] is Talaromyces marneffei. Kind of experiment: Antifungal activity against Penicillium marneffei by serial plate dilution method. The method, boiled down:
(§1)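 Agar of peptone 1 g, D-glucose 4 g and agar 2 g per 100 mL water, pH 5.7, was lawned with a fungal spore suspension in normal saline. The excess was decanted and plates were dried at 37 °C for 1 h. Wells were punched and compounds in DMSO were added, with a DMSO control. Plates were run in triplicate at 37 °C for 3–4 days, and the inhibition zone diameter was measured.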

Experiment [7] concerns Escherichia coli. In words: Antibacterial activity against Escherichia coli ATTC 25922 after 16 to 18 hrs by serial plate dilution method. To be noted: ATCC25922. The method in brief: (§2)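 Serial dilutions were made in Mueller-Hinton broth in tubes, adjusted to […] with phosphate buffer, and inoculated with a standardized bacterial suspension. Tubes were incubated at 37 °C for 16–18 h. MIC was taken as the lowest concentration with no visible growth.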

Experiment [8] concerns Klebsiella pneumoniae. Kind of experiment: microbe, parasite or virus in culture. To be noted: read-out: IZ.
The subject of experiment [9] is Talaromyces marneffei. In words: Antifungal activity against Penicillium marneffei at […] ug/ml after 3 to 4 days. To be noted: read-out: IZ.
The test system of experiment [10] is Pseudomonas aeruginosa. Kind of experiment: Antibacterial activity against Pseudomonas aeruginosa ATTC 27853 after 16 to 18 hrs by serial plate dilution method. To be noted: ATCC27853. The method in brief:
as §2

The subject of experiment [11] is Staphylococcus aureus. In words: Antibacterial activity against Staphylococcus aureus ATTC 25923 after 16 to 18 hrs by serial plate dilution method. The method in brief:
as §2

Experiment [12] relates to Klebsiella pneumoniae. Kind of experiment: Antibacterial activity against Klebsiella pneumoniae after 16 to 18 hrs by serial plate dilution method. The method in brief:
as §2

The test system of experiment [13] is Aspergillus fumigatus. In words: Antifungal activity against Aspergillus fumigatus NCIM 902 at […] ug/ml after 3 to 4 days. To be noted: read-out: IZ.
Experiment [14] concerns Trichophyton mentagrophytes. Kind of experiment: Antifungal activity against Trichophyton mentagrophytes at […] ug/ml after 3 to 4 days. To be noted: read-out: IZ.
In experiment [15] the test system is Escherichia coli. Kind of experiment: microbe, parasite or virus in culture. To be noted: ATCC25922, read-out: IZ.
Experiment [16] has as its system Aspergillus flavus. Kind of experiment: Antifungal activity against Aspergillus flavus NCIM 524 by serial plate dilution method. The method in brief:
as §1

Experiment [17] has as its system Rattus norvegicus. Kind of experiment: Antiinflammatory activity against carrageenan-induced paw oedema in albino rat at 50 mg/kg, po relative to control. The method, boiled down: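 Albino rats of 180–250 g were fasted 18 h and placed in groups of six. Samples were suspended in 2% w/v acacia mucilage, and the vehicle group served as control. 30 min after dosing, carrageenan (1 mg mL⁻¹, 0.1 mL) was injected subcutaneously into the right hind paw. Paw volume was measured immediately and at 3 h, and % oedema inhibition was calculated versus vehicle controls.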
(In the carrageenan paw model, swelling and tenderness develop within hours.)

Experiment [18] relates to Trichophyton mentagrophytes. In words: Antifungal activity against Trichophyton mentagrophytes at 12 ug/ml after 3 to 4 days. To be noted: read-out: IZ. The method, boiled down:
as §1

Experiment [19] concerns Aspergillus flavus. In words: Antifungal activity against Aspergillus flavus NCIM 524 at 12 ug/ml after 3 to 4 days. To be noted: read-out: IZ. The method in brief: as §1

Values after ≈ are worked out from the molar mass of the structure shown.

One may read the MIC as the lowest concentration that inhibits growth of the organism. The low end stands for inhibition by little substance, the high end for a need for much substance. What is called inhibition in vivo is the share of the control response that was lost under treatment. Higher therefore signals a response far below the control.

On to `Clc1cc(Cl)c(Cl)c(-c2nnc3sc(-c4ccncc4)nn23)c1`, for which the MIC in experiment [1], in [4], in experiment [6], in experiment [7], in [10] and in experiment [11] was 6.25 µg/mL (≈ 16.3 µM) each time. Also, the MIC in [12] and in [16] was 6.25 µg/mL (≈ 16.3 µM) throughout. The zone of inhibition at 6.25 µg/mL in [2], in experiment [3], in experiment [5], in experiment [8], in experiment [9] and in experiment [13] was 16 mm in each case. The zone of inhibition at 6.25 µg/mL in experiment [14] and in [15] was 16 mm in each case. In [17], this molecule had an inhibition in vivo at 50 mg/kg of 11.3%.

As for `Clc1ccc(C2=Nn3c(nnc3-c3cc(Cl)cc(Cl)c3Cl)SC2)cc1`, the MIC in experiment [1], in [4], in [6], in experiment [7], in [10] and in experiment [11] was 6.25 µg/mL (≈ 14.5 µM) throughout. Also, the MIC in experiment [12] and in experiment [16] was 6.25 µg/mL (≈ 14.5 µM) each time. The zone of inhibition at 6.25 µg/mL in experiment [2], in [3], in experiment [5], in experiment [8], in [9] and in experiment [13] was 16 mm in each case. Also, the zone of inhibition at 6.25 µg/mL in experiment [14] and in experiment [15] was 16 mm throughout. In experiment [17], the inhibition in vivo at 50 mg/kg came to 30.6%.

Turning to `COc1ccc(C2=Nn3c(nnc3-c3cc(Cl)cc(Cl)c3Cl)SC2)cc1`, the MIC in [1], in experiment [4], in experiment [6], in [7], in experiment [10] and in experiment [11] was 6.25 µg/mL (≈ 14.7 µM) each time. Also, the MIC in experiment [12] and in [16] was 6.25 µg/mL (≈ 14.7 µM) in each case. Further, the zone of inhibition at 6.25 µg/mL in [2], in experiment [3], in experiment [5], in experiment [8], in experiment [9] and in [13] was 16 mm throughout. In addition, the zone of inhibition at 6.25 µg/mL in experiment [14] and in experiment [15] was 16 mm throughout. Also, the inhibition in vivo at 50 mg/kg in [17] is 19.4%.

As to `Clc1cc(Cl)c(Cl)c(-c2nnc3sc(COc4ccccc4)nn23)c1`, the MIC in [1] was determined as 12 µg/mL (≈ 29.1 µM); in experiment [4] it was 6.25 µg/mL (≈ 15.2 µM); in experiment [6], 6.25 µg/mL (≈ 15.2 µM); in [7], 6.25 µg/mL (≈ 15.2 µM); in experiment [10], 6.25 µg/mL (≈ 15.2 µM); in experiment [11], 6.25 µg/mL (≈ 15.2 µM). Moreover, the MIC in [12] is 6.25 µg/mL (≈ 15.2 µM); in [16], 12 µg/mL (≈ 29.1 µM). The zone of inhibition at 6.25 µg/mL in experiment [2], in [5], in [8], in [9], in [13] and in [15] was 16 mm throughout. The zone of inhibition at 12 µg/mL in experiment [18] and in experiment [19] was 11 mm each time.

For `Clc1cc(Cl)cc(-c2nn3c(-c4cc(Cl)cc(Cl)c4Cl)nnc3s2)c1`, the MIC in [1], in experiment [4], in experiment [6], in experiment [7], in [10] and in experiment [11] was 6.25 µg/mL (≈ 13.9 µM) throughout. Besides, the MIC in experiment [12] and in [16] was 6.25 µg/mL (≈ 13.9 µM) each time. The zone of inhibition at 6.25 µg/mL in experiment [2], in experiment [3], in experiment [5], in [8], in experiment [9] and in experiment [13] was 16 mm in each case. Moreover, the zone of inhibition at 6.25 µg/mL in experiment [14] and in experiment [15] was 16 mm each time.

For the molecule `CSc1ccc(C2=Nn3c(nnc3-c3cc(Cl)cc(Cl)c3Cl)SC2)cc1`, the MIC in experiment [1], in experiment [4], in experiment [6], in experiment [7], in experiment [10] and in experiment [11] was 6.25 µg/mL (≈ 14.1 µM) in each case. Also, the MIC in [12] and in [16] was 6.25 µg/mL (≈ 14.1 µM) in each case. For the same molecule, the zone of inhibition at 6.25 µg/mL in experiment [2], in experiment [3], in experiment [5], in experiment [8], in experiment [9] and in experiment [13] was 16 mm throughout. Moreover, the zone of inhibition at 6.25 µg/mL in [14] and in experiment [15] was 16 mm throughout. The same molecule returned an inhibition in vivo at 50 mg/kg in [17] of 9.67%.

On to `NC(=O)c1cc(C2=Nn3c(nnc3-c3cc(Cl)cc(Cl)c3Cl)SC2)ccc1O`, for which the MIC in experiment [1], in experiment [4], in experiment [6], in [7], in experiment [10] and in experiment [11] was 6.25 µg/mL (≈ 13.7 µM) throughout. Moreover, the MIC in experiment [12] and in experiment [16] was 6.25 µg/mL (≈ 13.7 µM) in each case. For the same molecule, the zone of inhibition at 6.25 µg/mL in experiment [2], in [3], in experiment [5], in experiment [8], in experiment [9] and in experiment [13] was 16 mm each time. Moreover, the zone of inhibition at 6.25 µg/mL in experiment [14] and in [15] was 16 mm each time.

For the molecule `Clc1cc(Cl)c(Cl)c(-c2nnc3sc(-c4ccncc4Br)nn23)c1`, the MIC in [1], in experiment [4], in experiment [6], in experiment [7], in experiment [10] and in [11] was 6.25 µg/mL (≈ 13.5 µM) in each case. Further, the MIC in [12] and in [16] was 6.25 µg/mL (≈ 13.5 µM) throughout. Also, the zone of inhibition at 6.25 µg/mL in [2], in experiment [3], in [5], in [8], in experiment [9] and in [13] was 16 mm throughout. Moreover, the zone of inhibition at 6.25 µg/mL in [14] and in [15] was 16 mm each time. The inhibition in vivo at 50 mg/kg in [17] was found to be 19.4%.
